ChEMBL document CHEMBL1131139, “Synthesis and antibacterial activity of ketolides (6-O-methyl-3-oxoerythromycin derivatives): a new class of antibacterials highly potent against macrolide-resistant and -susceptible respiratory pathogens” (1998)
≈ marks a conversion by molar mass, not a printed value.

Legend:
Escherichia coli = test: In vitro inhibitory activity against Escherichia coli (250 UC5); type: functional
In short: (§1)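 Two-fold agar dilution on Mueller-Hinton agar (pH 7.4). Inoculum from overnight plate cultures suspended in Mueller-Hinton broth, adjusted to 10^9 CFU/mL, diluted 1:200 and spotted by multipoint inoculator at about 10^4 CFU/spot. Plates incubated 37 °C for 20 h. MIC taken as lowest concentration with no visible growth.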

Haemophilus influenzae [1] = test: In vitro inhibitory activity against Haemophilus influenzae (351CB12); type: functional; in short: as §1
Haemophilus influenzae [2] = test: In vitro inhibitory activity against Haemophilus influenzae (351HT3); type: functional; in short: as §1
[3] = system: Staphylococcus epidermidis; test: In vitro inhibitory activity against Staphylococcus epidermidis (EryRi 012GO11i); type: functional; in short: as §1
Staphylococcus aureus [4] = test: In vitro inhibitory activity against Staphylococcus aureus (011UC4); type: functional; in short: as §1
Staphylococcus aureus [5] = test: In vitro inhibitory activity against Staphylococcus aureus (EryRi 011GO25i); type: functional; in short: as §1
Streptococcus pneumoniae [6] = test: In vitro inhibitory activity against Streptococcus pneumoniae (032UC1); type: functional; in short: as §1
Streptococcus pneumoniae [7] = test: In vitro inhibitory activity against Streptococcus pneumoniae (EryRc 030SJ1); type: functional; in short: as §1
Streptococcus pneumoniae [8] = test: In vitro inhibitory activity against Streptococcus pneumoniae (EryRi 030SJ5i); type: functional; in short: as §1
Streptococcus pyogenes [9] = test: In vitro inhibitory activity against Streptococcus pyogenes (02A1UC1); type: functional; in short: as §1
[10] = system: Staphylococcus epidermidis; test: In vitro inhibitory activity against Staphylococcus epidermidis (EryRc 011CB2)
Mus musculus [11] = test: In Vivo evaluation for its effective dose against Haemophilus influenzae (351RD7 AmpR beta (+)); type: functional
In short: (§2)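 Male Charles River CD1 mice, 20-22 g, 10 per dose group, infected intraperitoneally with 0.5 mL diluted overnight broth culture (physiological buffer or 5% hog mucine) at 10-100 times the minimal lethal dose. Compound suspended in carboxymethylcellulose, 0.5 mL given orally immediately and 4 h postinfection. Survival followed 8-10 days; ED50 (unitary dose protecting 50% from death) by Litchfield-Wilcoxon probit method.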

Mus musculus [12] = test: In Vivo evaluation for its effective dose against Haemophilus influenzae (351GR1); type: functional; in short: as §2
Mus musculus [13] = test: In Vivo evaluation for its effective dose against Haemophilus influenzae (351TO19 AmpR beta (-)); type: functional; in short: as §2
Mus musculus [14] = test: In Vivo evaluation for its effective dose against Staphylococcus aureus (011GO25 EryRi.; type: functional; in short: as §2
Mus musculus [15] = test: In Vivo evaluation for its effective dose against Staphylococcus aureus (011UC4).; type: functional; in short: as §2
Mus musculus [16] = test: In Vivo evaluation for its effective dose against Streptococcus pneumoniae (030Cr29 EryRc); type: functional; in short: as §2
Mus musculus [17] = test: In Vivo evaluation for its effective dose against Streptococcus pneumoniae (030MV2 EryRc); type: functional; in short: as §2
Mus musculus [18] = test: In Vivo evaluation for its effective dose against Streptococcus pneumoniae (030RO1 EryRi); type: functional; in short: as §2
Mus musculus [19] = test: In Vivo evaluation for its effective dose against Streptococcus pneumoniae (030SJ1 EryRc); type: functional; in short: as §2
Mus musculus [20] = test: In Vivo evaluation for its effective dose against Streptococcus pneumoniae (030SJ6 EryRc); type: functional; in short: as §2
Mus musculus [21] = test: In Vivo evaluation for its effective dose against Streptococcus pneumoniae (032UC1); type: functional; in short: as §2
Mus musculus [22] = test: In Vivo evaluation for its effective dose against Streptococcus pyogenes (02A1UC1); type: functional; in short: as §2
Staphylococcus aureus [23] = test: In vitro inhibitory activity against Staphylococcus aureus (EryRc 011CB20); type: functional; in short: as §1
Streptococcus pyogenes [24] = test: In vitro inhibitory activity against Streptococcus pyogenes (02A1UC1)

SMILES	MIC (Escherichia coli)	MIC (Haemophilus influenzae [1])	MIC (Haemophilus influenzae [2])	MIC [3]	MIC (Staphylococcus aureus [4])	MIC (Staphylococcus aureus [5])	MIC (Streptococcus pneumoniae [6])	MIC (Streptococcus pneumoniae [7])	MIC (Streptococcus pneumoniae [8])	also measured
CC[C@H]1OC(=O)[C@H](C)C(=O)[C@H](C)[C@@H](O[C@@H]2O[C@H](C)C[C@H](N(C)C)[C@H]2O)[C@](C)(OC)C[C@@H](C)C(=O)[C@H](C)[C@H]2N(CCCCc3ccnc4ccccc34)C(=O)O[C@]12C	40 µg/mL (≈ 50.3 µM)	1.2 µg/mL (≈ 1.51 µM)	1.2 µg/mL (≈ 1.51 µM)	0.15 µg/mL (≈ 0.188 µM)	0.04 µg/mL (≈ 0.0503 µM)	0.08 µg/mL (≈ 0.101 µM)	0.02 µg/mL (≈ 0.0251 µM)	1.2 µg/mL (≈ 1.51 µM)	0.02 µg/mL (≈ 0.0251 µM)	MIC (Streptococcus pyogenes [9]): 0.02 µg/mL (≈ 0.0251 µM); MIC [10]: 40 µg/mL (≈ 50.3 µM)
CC[C@H]1OC(=O)[C@H](C)C(=O)[C@H](C)[C@@H](O[C@@H]2O[C@H](C)C[C@H](N(C)C)[C@H]2O)[C@](C)(OC)C[C@@H](C)C(=O)[C@H](C)[C@H]2N(NCCCc3ccnc4ccccc34)C(=O)O[C@]12C	40 µg/mL (≈ 50.2 µM)	0.6 µg/mL (≈ 0.753 µM)	0.6 µg/mL (≈ 0.753 µM)	0.04 µg/mL (≈ 0.0502 µM)	0.02 µg/mL (≈ 0.0251 µM)	0.08 µg/mL (≈ 0.1 µM)	0.02 µg/mL (≈ 0.0251 µM)	0.15 µg/mL (≈ 0.188 µM)	0.02 µg/mL (≈ 0.0251 µM)	ED50 (Mus musculus [11]): 116 mg/kg; ED50 (Mus musculus [12]): 142 mg/kg; ED50 (Mus musculus [13]): 410 mg/kg; ED50 (Mus musculus [14]): 13 mg/kg; ED50 (Mus musculus [15]): 20 mg/kg; ED50 (Mus musculus [16]): 15 mg/kg; ED50 (Mus musculus [17]): 19 mg/kg; ED50 (Mus musculus [18]): 30 mg/kg; ED50 (Mus musculus [19]): 42 mg/kg; ED50 (Mus musculus [20]): 17 mg/kg; ED50 (Mus musculus [21]): 15.8 mg/kg; ED50 (Mus musculus [22]): 16 mg/kg; MIC (Staphylococcus aureus [23]): 40 µg/mL (≈ 50.2 µM); MIC (Streptococcus pyogenes [24]): 0.02 µg/mL (≈ 0.0251 µM)
